Experimental data from ChEMBL document CHEMBL1128448, “Synthesis and antifungal activity of new azole derivatives containing an N-acylmorpholine ring” (1995).
In brackets after ≈: the same amount, converted by molar mass.

How the values were obtained:
Microsporum canis = experiment: In vitro evaluation of minimum inhibitory concentration against Microsporum canis 47; format: functional
Method in brief: (§1)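 Stocks are 800 μg/mL in 50% ethanol. Each plate gets 10 μL of inoculum at 10^5 cfu/mL. Incubation at 25 °C, 48 h for yeasts and 120 h for dermatophytes and molds. Organisms are ATCC strains or clinical isolates.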

Mus sp. [1] = experiment: In vivo evaluation of % survival rate after peroral administration on 5th day at dose 1 mg/kg; format: functional
Candida albicans [2] = experiment: In vivo evaluation of minimum inhibitory concentration against Candida albicans 406; format: functional
Method in brief: (§2)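 Broth macrodilution MIC following NCCLS M27-P, in RPMI-1640 buffered with 0.165 M MOPS. Fluconazole was dissolved in water and other drugs in DMSO. C. parapsilosis ATCC 22019 served as the reference strain in every run. MIC was the lowest concentration giving turbidity at or below the 80% inhibition standard.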

Candida albicans [3] = experiment: In vitro evaluation of minimum inhibitory concentration against Candida albicans 76; format: functional; method in brief: as §1
Pichia kudriavzevii = experiment: In vitro evaluation of minimum inhibitory concentration against Candida krusei 70; format: functional; method in brief: as §1
Mus sp. [4] = experiment: In vivo evaluation of % survival rate after peroral administration on 9th day at dose 1 mg/kg; format: functional
Kluyveromyces marxianus [5] = experiment: In vivo Evaluation of minimum inhibitory concentration against Candida pseudotropicalis 13; format: functional; method in brief: as §1
Nannizzia gypsea = experiment: In vitro evaluation of minimum inhibitory concentration against Microsporum gypseum 22; format: functional; method in brief: as §1
Nakaseomyces glabratus = experiment: In vitro evaluation of minimum inhibitory concentration against Torulopsis glabrata 78; format: functional; method in brief: as §1
Rhodotorula mucilaginosa = experiment: In vitro evaluation of minimum inhibitory concentration against Rhodotorula rubra 16; format: functional; details: Rhodotorula mucilaginosa; read-out: MIC; method in brief: as §1
Candida tropicalis = experiment: In vitro evaluation of minimum inhibitory concentration against Candida tropicalis 2.11; format: functional; details: Candida tropicalis; read-out: MIC; method in brief: as §1
Mus sp. [6] = experiment: In vivo evaluation of % survival rate after peroral administration on 3rd day at dose 1 mg/kg; format: functional
Aspergillus flavus = experiment: In vitro evaluation of minimum inhibitory concentration against Aspergillus flavus 19; format: functional; details: Aspergillus flavus; read-out: MIC; method in brief: as §1
Candida parapsilosis = experiment: In vitro evaluation of minimum inhibitory concentration against Candida parapsilosis 61; format: functional; method in brief: as §1
Trichophyton rubrum = experiment: In vitro evaluation of minimum inhibitory concentration against Trichophyton rubrum 90; format: functional; method in brief: as §1
Mus sp. [7] = experiment: In vivo evaluation of % survival rate after peroral administration on 7th day at dose 1 mg/kg; format: functional
Trichophyton benhamiae = experiment: In vitro evaluation of minimum inhibitory concentration against Trichophyton mentagrophytes 23; format: functional, Arthroderma benhamiae; method in brief: as §1
[8] = system: Meyerozyma guilliermondii; experiment: In vitro evaluation of minimum inhibitory concentration against Candida guilliermondii 26; format: functional; method in brief: as §1
Aspergillus niger = experiment: In vitro evaluation of minimum inhibitory concentration against Aspergillus niger 18; format: functional; details: Aspergillus niger; read-out: MIC; method in brief: as §1
Candida albicans [9] = experiment: In vivo evaluation of minimum inhibitory concentration against Candida albicans 60; format: functional; method in brief: as §2
Aspergillus fumigatus = experiment: In vitro evaluation of minimum inhibitory concentration against Aspergillus fumigatus 33; format: functional; method in brief: as §1
Mus sp. [10] = experiment: In vivo evaluation of % survival rate after peroral administration on 5th day at dose 2.5 mg/kg; format: functional; details: route oral, 2.5 mg/kg
Mus sp. [11] = experiment: In vivo evaluation of % survival rate after peroral administration on 7th day at dose 2.5 mg/kg; format: functional; details: route oral, 2.5 mg/kg
Mus sp. [12] = experiment: In vivo evaluation of % survival rate after peroral administration on 3rd day at dose 2.5 mg/kg; format: functional; details: route oral, 2.5 mg/kg
Mus sp. [13] = experiment: In vivo evaluation of % survival rate after peroral administration on 9th day at dose 2.5 mg/kg; format: functional; details: route oral, 2.5 mg/kg
Kluyveromyces marxianus [14] = experiment: In vitro evaluation of minimum inhibitory concentration against Candida pseudotropicalis 13; format: functional; method in brief: as §1
Rattus norvegicus [15] = experiment: In vivo evaluation of antifungal activity against vaginal candidosis in rat at dose 0.5 mg/kg on 15th day; format: functional
Method in brief: (§3)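 Female Wistar rats, 10 per group, received estradiol 25 mg/kg sc on day -5. On day 0 they were infected intravaginally with C. albicans by sterile swab. Infection was confirmed on day 3 by culturing the swab in TSB and then on Sabouraud agar. Oral dosing was once daily on days 3, 4 and 5; controls got vehicle only. Vaginal swabs taken on days 10 and 15 were cultured and read the next day.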

Rattus norvegicus [16] = experiment: In vivo evaluation of antifungal activity against vaginal candidosis in rat at dose 0.25 mg/kg on 15th day; format: functional
Method in brief: (§4)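 Groups of 10 female Wistar rats given estradiol 25 mg/kg sc on day -5, infected intravaginally with C. albicans by sterile swab on day 0; infection confirmed on day 3 by swab culture (TSB, then Sabouraud agar). Oral dosing once daily on days 3, 4, 5; vehicle controls. Vaginal swabs cultured on days 10 and 15; read-out % cured (culture-negative).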

Rattus norvegicus [17] = experiment: In vivo evaluation of antifungal activity against vaginal candidosis in rat at dose 0.5 mg/kg on 10th day; format: functional; method in brief: as §3
Rattus norvegicus [18] = experiment: In vivo evaluation of antifungal activity against vaginal candidosis in rat at dose 0.25 mg/kg on 10th day; format: functional; method in brief: as §4
[19] = Microsporum canis, read-out: MIC
[20] = Candida albicans, read-out: MIC
[21] = Pichia kudriavzevii, read-out: MIC
[22] = Nannizzia gypsea, read-out: MIC
[23] = Nakaseomyces glabratus, read-out: MIC
[24] = Lodderomyces parapsilosis, read-out: MIC
[25] = Trichophyton rubrum, read-out: MIC
[26] = Trichophyton benhamiae, read-out: MIC
[27] = Meyerozyma guilliermondii, read-out: MIC
[28] = Aspergillus fumigatus, read-out: MIC

| SMILES | MIC (Microsporum canis; [19]) | MIC (Pichia kudriavzevii; [21]) | MIC (Nannizzia gypsea; [22]) | MIC (Nakaseomyces glabratus; [23]) | MIC (Rhodotorula mucilaginosa) | MIC (Candida tropicalis) | MIC (Aspergillus flavus) | MIC (Candida parapsilosis; [24]) | MIC (Trichophyton rubrum; [25]) | MIC (Trichophyton benhamiae; [26]) | MIC [8, 27] | MIC (Aspergillus niger) | MIC (Aspergillus fumigatus; [28]) | MIC (Candida albicans [2]) | MIC (Candida albicans [3]) | MIC (Candida albicans [9]) | also measured |
| --- | --- | --- | --- | --- | --- | --- | --- | --- | --- | --- | --- | --- | --- | --- | --- | --- | --- |
| C[C@H]1N(C(=O)c2ccc(OCC(F)(F)C(F)F)cc2)C[C@H](O)O[C@@]1(Cn1cncn1)c1ccc(F)cc1F (racemic) | > 80 µg/mL | > 80 µg/mL | > 80 µg/mL | > 80 µg/mL | > 80 µg/mL | 80 µg/mL (≈ 147 µM) | > 80 µg/mL | 10 µg/mL (≈ 18.4 µM) | > 80 µg/mL | > 80 µg/mL | 80 µg/mL (≈ 147 µM) | > 80 µg/mL | > 80 µg/mL |  |  |  | survival at 1 mg/kg (Mus sp. [1]; Mus sp., po): 50%; MIC (Candida albicans [2]; [20]): 1.25 µg/mL (≈ 2.3 µM); MIC (Candida albicans [3]; [20]): 80 µg/mL (≈ 147 µM); survival at 1 mg/kg (Mus sp. [4]; Mus sp., po): 0%; MIC (Kluyveromyces marxianus [5]; Kluyveromyces marxianus, in the assay text read “In vitro” for “In vivo”, read-out: MIC): 0.63 µg/mL (≈ 1.16 µM); survival at 1 mg/kg (Mus sp. [6]; Mus sp., po): 80%; survival at 1 mg/kg (Mus sp. [7]; Mus sp., po): 0%; MIC (Candida albicans [9]; [20]): 5 µg/mL (≈ 9.18 µM) |
| C[C@H]1N(C(=O)c2ccc(C(F)(F)F)cc2)CCO[C@@]1(Cn1cncn1)c1ccc(F)cc1F (stereo in doubt; (+)-41) |  |  |  |  |  |  |  |  |  |  |  |  |  | >80 µg/mL | >80 µg/mL | >80 µg/mL | MIC (Microsporum canis): >80 µg/mL; MIC (Pichia kudriavzevii): >80 µg/mL; MIC (Kluyveromyces marxianus [5]): 10 µg/mL (≈ 21.4 µM); Survival (Mus sp. [10]): 0%; MIC (Nannizzia gypsea): >80 µg/mL; MIC (Nakaseomyces glabratus): >80 µg/mL; MIC (Candida parapsilosis): >80 µg/mL; MIC (Trichophyton rubrum): 80 µg/mL (≈ 172 µM); Survival (Mus sp. [11]): 0%; MIC (Trichophyton benhamiae): >80 µg/mL; Survival (Mus sp. [12]): 10%; MIC [8]: >80 µg/mL; Survival (Mus sp. [13]): 0%; MIC (Aspergillus fumigatus): >80 µg/mL |
| C[C@H]1N(C(=O)c2ccc(C(F)(F)F)cc2)CC(=O)O[C@@]1(Cn1cncn1)c1ccc(Cl)cc1Cl (stereo in doubt; (-)-32a) | > 80 µg/mL | > 80 µg/mL | > 80 µg/mL | > 80 µg/mL | > 80 µg/mL | 40 µg/mL (≈ 77.9 µM) | > 80 µg/mL | 40 µg/mL (≈ 77.9 µM) | > 80 µg/mL | > 80 µg/mL | 80 µg/mL (≈ 156 µM) | > 80 µg/mL | > 80 µg/mL | 5 µg/mL (≈ 9.74 µM) | 20 µg/mL (≈ 39 µM) | 10 µg/mL (≈ 19.5 µM) | Survival (Mus sp. [1]; route oral, 1 mg/kg): 100%; Survival (Mus sp. [4]; route oral, 1 mg/kg): 10%; MIC (Kluyveromyces marxianus [14]): 10 µg/mL (≈ 19.5 µM); Survival (Mus sp. [6]; route oral, 1 mg/kg): 100%; Cure rate (Rattus norvegicus [15]): 100%; Cure rate (Rattus norvegicus [16]): 70%; Survival (Mus sp. [7]; route oral, 1 mg/kg): 70%; Cure rate (Rattus norvegicus [17]): 80%; Cure rate (Rattus norvegicus [18]): 70% |
